One data set in a line: Safety assessment. It counts as in vivo, Japanese subjects (human). To be noted: single oral 150 mg. Put shortly: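 After an overnight fast, a single oral 150 mg tablet was given. Monitoring covered TEAEs, supine BP and pulse, axillary temperature, haematology, biochemistry, urinalysis and 12-lead ECG up to 7 days post-dose, with follow-up 7 (± 2) days after discharge. TEAEs were coded in MedDRA v17.1. The investigator assigned causality and graded severity by CTCAE v4.0.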

Data set [1] is classed as in vivo, Japanese subjects (human). The following applies: single oral 150 mg; for Tmax: both, human, plasma, po, 150 mg, median tmax. The method, boiled down: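 Renal groups by eGFR from the Japanese creatinine equation. Overnight-fasted subjects received one 150 mg tablet with 150 mL water on Day 1 morning, with no water from 1 h before to 1 h after. Blood was drawn predose, then 0.25–12 h and at 24, 36, 48, 60 and 72 h. Plasma (25 µL) was assayed by validated LC–MS/MS (LLOQ 0.25 ng/mL; linear 0.25–500 ng/mL). AUCinf was regressed on eGFR as a fixed effect.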

The conditions of data set [2]: cited from earlier work; for mean urinary excretion: healthy volunteers.
The conditions of data set [3]: cited from earlier work.

The text below walks through data of publication PMC6989572 (Clinical Drug Investigation, 2019).

Like-named read-outs stand apart in the source and are kept apart here.

On to `NC(=O)c1cnc2[nH]ccc2c1N[C@@H]1[C@@H]2CC3C[C@H]1C[C@@](O)(C3)C2` [Peficitinib], for which the “death, serious TEAE or TEAE leading to withdrawal of treatment” value in “Safety assessment” (all 31 subjects) was “No death, serious TEAE or TEAE leading to withdrawal of treatment was reported”. Moreover, the ECG results in “Safety assessment” (all subjects, day of admission and post-dose time points) is “normal”. The “intensity of TEAEs” value in “Safety assessment” (both TEAEs (headache, ALT increased)) is on record as “mild”. Also, in the data set “Safety assessment”, the “vital sign measurements, mean changes from baseline” value is reported as “No clinically significant mean changes from baseline”. Also, the Tmax in data set [1] (across the renal function groups, fasting conditions) was 1.5 to 1.75 h; in data set [1] (renal impairment groups, fasting), 1.5 h. Also, the “linear regression of AUCinf, CL/F and eGFR across the renal function groups” value in data set [1] is given as “no statistically significant slopes”. Besides, the mean urinary excretion in data set [2] (after 2 weeks of multiple dosing) is recorded as 15–17%; in data set [2] (single oral dose), 9–15 % of dose. For the same compound, the median tmax in data set [2] (healthy subjects, fed conditions) is 4 h.
As for `CCS(=O)(=O)N1CC(CC#N)(n2cc(-c3ncnc4[nH]ccc34)cn2)C1` [baricitinib], the “AUC increase compared with subjects with normal renal function” value in data set [3] (mild renal impairment) is reported as 1.41 fold; in data set [3] (moderate renal impairment), 2.22 fold; in data set [3] (severe renal impairment), 4.05 fold. Further, the “Cmax increase compared with subjects with normal renal function” value in data set [3] (mild renal impairment) is given as 1.16 fold; in data set [3] (moderate renal impairment), 1.46 fold; in data set [3] (severe renal impairment), 1.40 fold.
